Published values collected from several papers.
Target: Cytochrome P450 2C19 (CYP2C19, Homo sapiens, UniProt P33261)
Observed: enzyme activity
Action: inhibitor

Compound	method	species	medium	time	pH	IC50 [µM]
C=CC(=O)Nc1cc(Nc2nccc(Nc3cc(Cl)c(F)cc3C(C)(C)O)n2)c(OC)cc1N1CC[C@@H](N(C)C)C1		human	liver microsomes			> 30
O=C(NCCN1CCCC1)c1cc(-c2ccc(CN3CCOCC3)cc2)nc2ccc(F)cc12		human	liver microsomes			> 100
COc1ccc2cc3[n+](cc2c1OC)CCc1cc2c(cc1-3)OCO2						> 10
Cc1cc2c(F)c(Oc3ncnn4cc(OC[C@@H](C)O)c(C)c34)ccc2[nH]1	fluorescence			15 min		3.64
CC(CN1c2ccccc2Sc2ccccc21)N(C)C (stereo not drawn)	fluorescence					40.8
CCOC(=O)C1CCN(C(=O)c2ccc(N(CC)Cc3cnc4nc(N)nc(N)c4n3)cc2)CC1	luciferase					6.76
COc1ccc2c(Cc3ccccc3F)c3[n+](cc2c1OC)CCc1cc2c(cc1-3)OCO2						> 10
Nc1nc(N)c2nc(CNc3ccc(C(=O)c4ccccc4)cc3)cnc2n1	luciferase					25.1
CCC(C)(C)C(=O)O[C@H]1C[C@@H](C)C=C2C=C[C@H](C)[C@H](CC[C@@H](O)C[C@@H](O)CC(=O)O)[C@H]21	fluorescence					> 100
CC1=CC(=O)C(C(C)C)=CC1=O	fluorescence				pH 7.4	3.6
Nc1nc(N)c2nc(CNc3ccc(C(=O)NCCc4ccccc4)cc3)cnc2n1	luciferase					15.1
Cc1ccc2nc(-c3ccccc3)c(CNc3ccc(F)cc3)n2c1						0.93
